8 compounds from ChEMBL document CHEMBL4138274, “Multiflorumisides A-G, Dimeric Stilbene Glucosides with Rare Coupling Patterns from the Roots of Polygonum multiflorum” (J Nat Prod, 2018) can be followed below.

Data set [1] relates to RAW264.7. The experiment in a line: Antiinflammatory activity in mouse RAW264.7 cells assessed as inhibition of LPS-stimulated nitric oxide production at 20 uM after 48 hrs by Griess assay relative to control. It counts as functional. The settings on record: RAW264.7, 48 h. An outline of the steps: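 RAW264.7 cells seeded at 4 × 10^4 per well, held 2 h at 37 °C in humidified 5% CO2, then exposed to LPS (200 ng/mL) plus serially diluted test compound for 48 h at 37 °C. Supernatant was mixed 1:1 with Griess reagent, incubated 15 min, and absorbance read at 540 nm as a nitrite measure.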
(The Griess reaction detects nitrite, a stable product of nitric oxide.)

For data set [2], the system named is RAW264.7. As to the kind of experiment: Cytotoxicity against LPS-stimulated mouse RAW264.7 cells assessed as effect on cell viability at 20 uM after 48 hrs by MTT assay. It counts as cell-based. The settings on record: raw264.7, 48 h. The method in brief:
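Viability by MTT on RAW264.7 cells seeded at 4 × 10^4 per well and held 2 h at 37 °C in humidified 5% CO2. Cells were then treated for 48 h at 37 °C with LPS (200 ng/mL) together with serially diluted test compound.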
(In general: Tetrazolium assays rely on reduction of a dye to a coloured formazan, in cell work by metabolically active cells.)

On to `C[C@@H]1C[C@H]2[C@@H]3CCC4=CC(=O)C=C[C@]4(C)[C@@]3(F)[C@@H](O)C[C@]2(C)[C@@]1(O)C(=O)CO` [DEXAMETHASONE], for which, in data set [1], the inhibition at 20 µM is 60.9%.
In the case of `OC[C@H]1O[C@@H](Oc2c(O)cc(O)cc2[C@H]2[C@H](c3ccc(O)cc3)c3c(O)cc(O)c(O[C@@H]4O[C@H](CO)[C@@H](O)[C@H](O)[C@H]4O)c3C[C@H]2c2ccc(O)cc2)[C@H](O)[C@@H](O)[C@@H]1O`, the Activity result in data set [2] is on record as “Non-Toxic”.
`OC[C@H]1O[C@@H](Oc2c(O)cc(O)cc2[C@H]2[C@H](c3ccc(O)cc3)[C@H](c3cc(O)cc(O)c3O[C@@H]3O[C@H](CO)[C@@H](O)[C@H](O)[C@H]3O)[C@H]2c2ccc(O)cc2)[C@H](O)[C@@H](O)[C@@H]1O`: in data set [1], the inhibition at 20 µM is 22.4%. Besides, the Activity result in data set [2] was “Non-Toxic”.
On to `OC[C@H]1O[C@@H](Oc2c(O)cc(O)cc2[C@@H]2[C@@H](c3ccc(O)cc3)c3c(O)cc(O)c(O[C@@H]4O[C@H](CO)[C@@H](O)[C@H](O)[C@H]4O)c3C[C@H]2c2ccc(O)cc2)[C@H](O)[C@@H](O)[C@@H]1O`, for which the Activity result in data set [2] is “Non-Toxic”.
For `OC[C@H]1O[C@@H](Oc2c(O)cc(O)cc2[C@@H]2[C@@H](c3ccc(O)cc3)[C@@H](c3ccc(O)cc3)[C@@H]2c2cc(O)cc(O)c2O[C@@H]2O[C@H](CO)[C@@H](O)[C@H](O)[C@H]2O)[C@H](O)[C@@H](O)[C@@H]1O`, in data set [1], the inhibition at 20 µM is 16.8%. Moreover, in data set [2], the Activity result is “Non-Toxic”.
Regarding `OC[C@H]1O[C@@H](Oc2c(O)cc(O)cc2[C@H]2[C@H](c3ccc(O)cc3)[C@@H](c3cc(O)cc(O)c3O[C@@H]3O[C@H](CO)[C@@H](O)[C@H](O)[C@H]3O)[C@@H]2c2ccc(O)cc2)[C@H](O)[C@@H](O)[C@@H]1O`, the inhibition at 20 µM in data set [1] was 16.7%. Also, in data set [2], the Activity result is listed as “Non-Toxic”.
Regarding `OC[C@H]1O[C@@H](Oc2c(O)cc(O)cc2[C@@H]2[C@@H](c3ccc(O)cc3)[C@H](c3ccc(O)cc3)[C@H]2c2cc(O)cc(O)c2O[C@@H]2O[C@H](CO)[C@@H](O)[C@H](O)[C@H]2O)[C@H](O)[C@@H](O)[C@@H]1O`, the inhibition at 20 µM in data set [1] amounted to 22%. In data set [2], the Activity entry is “Non-Toxic”.
As for `OC[C@H]1O[C@@H](Oc2c(O)cc(O)cc2[C@H]2[C@@H](c3ccc(O)cc3)c3c(O)cc(O)c(O[C@@H]4O[C@H](CO)[C@@H](O)[C@H](O)[C@H]4O)c3C[C@@H]2c2ccc(O)cc2)[C@H](O)[C@@H](O)[C@@H]1O`, in data set [2], the Activity entry was “Non-Toxic”.

What is called inhibition is the percentage by which the read-out fell short of the control.
